TRPC4 PAM = TRPC4 (mouse) allosteric potentiation. 310,000 compounds, 0.42% hits. B-score at 10 µM. HEK293 TRPC4beta/mu-opioid, DAMGO EC20, Fluo-4 Ca2+ flux; hits give high values. Q9QUQ5;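 active = B-score of calcium response area above 5 SD of library B-scores, with initial fluorescence ratio within 5 SD of library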;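 also: B-score of integrated fluorescence ratio over time as area under calcium response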
TRPC6 activator = activates the mouse TRPC6 cation channel. HEK293-TRPC6 membrane potential dye fluorescence; hits give high values. 310,000 compounds, 0.13% hits. AID 2550. B-score at 10 µM;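 active = B-score of the integrated fluorescence ratio above library mean plus 3 SD, and starting fluorescence ratio within library mean plus 5 SD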;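 also: higher score means more depolarization so channel activation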
Target sequence (Q61143 whole entry, looked up): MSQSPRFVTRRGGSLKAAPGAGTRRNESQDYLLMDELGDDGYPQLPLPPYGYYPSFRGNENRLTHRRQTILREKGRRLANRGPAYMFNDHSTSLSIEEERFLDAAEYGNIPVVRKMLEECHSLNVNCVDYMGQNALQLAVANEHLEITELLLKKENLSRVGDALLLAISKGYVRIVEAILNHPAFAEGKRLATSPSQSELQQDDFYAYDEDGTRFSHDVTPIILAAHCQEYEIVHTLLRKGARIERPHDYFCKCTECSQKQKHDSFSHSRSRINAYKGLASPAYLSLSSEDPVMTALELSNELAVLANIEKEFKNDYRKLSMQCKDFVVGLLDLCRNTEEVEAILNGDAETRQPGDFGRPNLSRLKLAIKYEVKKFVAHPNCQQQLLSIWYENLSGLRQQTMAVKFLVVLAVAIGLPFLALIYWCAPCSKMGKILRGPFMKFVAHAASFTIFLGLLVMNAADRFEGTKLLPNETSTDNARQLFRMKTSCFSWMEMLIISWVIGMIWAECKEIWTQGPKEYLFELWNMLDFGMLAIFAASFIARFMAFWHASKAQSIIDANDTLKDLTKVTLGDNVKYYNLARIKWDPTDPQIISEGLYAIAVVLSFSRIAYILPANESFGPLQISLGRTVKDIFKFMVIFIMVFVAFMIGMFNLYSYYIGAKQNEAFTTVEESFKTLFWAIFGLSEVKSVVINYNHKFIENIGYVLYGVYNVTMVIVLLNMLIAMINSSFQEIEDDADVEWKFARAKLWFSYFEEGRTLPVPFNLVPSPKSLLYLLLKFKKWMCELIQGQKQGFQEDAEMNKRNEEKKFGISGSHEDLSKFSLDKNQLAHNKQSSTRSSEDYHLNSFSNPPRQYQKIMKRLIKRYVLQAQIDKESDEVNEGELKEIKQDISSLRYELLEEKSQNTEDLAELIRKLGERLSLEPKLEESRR
TRPC6 inh = inhibitors of mouse TRPC6 channel | B-score at 10 µM | HEK293-TRPC6, membrane potential dye, ACh-evoked depolarization; hits give low values | Q61143 | 310,000 compounds, 1.1% hits;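 active = B-score under library mean minus 3 SD, initial fluorescence not abnormally high, positive integrated signal ratio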;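 also: B-score derived from integrated fluorescence ratio over the kinetic read; more negative B-score means stronger inhibition of depolarization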
TRPC4 act = TRPC4 (mouse) channel activation; Q9QUQ5; HEK293 TRPC4beta/mu-opioid, Fluo4 calcium fluorescence; hits give high values; B-score at 10 µM; 310,000 compounds, 0.49% hits; AID 2237;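 active = B-score above 5 SD of library B-scores, and initial fluorescence ratio not above library mean plus 5 SD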;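 also: positive B-score marks a calcium rise read as TRPC4 activation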
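System: HEK293 cells stably co-expressing mouse TRPC4beta and mu-opioid receptor; Schedule: Fluo4 dye loading 45 min at room temperature, 110 s recording; Detection: Fluo4 fluorescence, kinetic; Evaluation: B-scored integrated calcium fluorescence ratio; Controls: buffer (low) and maximal DAMGO (high).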
Kir21 block = blocks the mouse Kir2.1 inward-rectifier potassium channel; HEK293-Kir2.1, FluxOR thallium flux fluorescence; hits give low values; 310,000 compounds, 0.85% hits; B-score at 10 µM;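 active = fluorescence ratio B-score at or below minus 3 SD of library scores, with starting-brightness B-score within 2 SD, cut at about -4.2 in these data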;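 also: channel flux triggered by added potassium and thallium sulfate stimulus; B-score of peak minus minimum fluorescence over baseline after thallium stimulus; more negative B-score means stronger Kir2.1 block with less thallium influx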
TRPC4 inh = TRPC4 (mouse) channel inhibition; HEK293 TRPC4beta/mu-opioid, DAMGO-evoked Fluo4 calcium flux; hits give low values; B-score at 10 µM; 300,000 compounds, 0.39% hits; AID 2247;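 active = B-score over 3 SD under the library average, no early fluorescence shift, positive overall ratio signal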
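Signal: kinetic Fluo4 fluorescence imaging of calcium influx. Material: stable TRPC4beta/mu-opioid receptor HEK293 cells. Probe or stimulus: DAMGO in two steps, submaximal then maximal.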
TRPC4 sel inh 2 = mouse TRPC4 off-target activity of TRPC6 inhibitors, second screen; shares compounds with TRPC6 inh; HEK293 TRPC4/MOR, membrane potential dye fluorescence; channel activated by saturating DAMGO dose; inhibition, % at 10 µM; 920 compounds, 42% hits; AID 2776;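 active = compounds whose fluorescence signal differed from control wells by over 3 SD, either direction, in both duplicate plates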
TRPC4 spec = mouse TRPC4 off-target activity of TRPC6 inhibitors | 920 compounds, 61% hits | AID 2777 | shares compounds with TRPC6 inh | HEK293 TRPC4/mu-opioid, membrane potential fluorescence | activity change, negative = inhibition, % at 10 µM;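 active = rise or fall in signal beyond 3 SD of buffer-only wells in both replicate plates, either sign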;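 also: integrated kinetic ratio of fluorescence range over baseline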
HEK293 MPD ctr 2-1 = parental HEK293 nonspecific activity of TRPC6 inhibitors, second screen | shares compounds with TRPC6 inh | parental HEK293 membrane potential dye fluorescence; maximal acetylcholine challenge after compound addition | signal change vs control, % at 10 µM | 920 compounds, 31% hits | AID 2779;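 active = membrane potential signal moving either way by over 3 SD of the maximum-effect control, in both duplicate plates, meaning non-specific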
HEK293 MPD ctr-1 = checks TRPC6 inhibitor effects in parental HEK293 cells. shares compounds with TRPC6 inh. parental HEK293 membrane potential dye fluorescence. membrane potential signal change, % at 10 µM. 920 compounds, 60% hits. AID 2780;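 active = membrane potential signal shifting up or down by more than 3 SD of buffer-only wells, on both duplicate plates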
HEK293 MPD ctr-2 = checks TRPC6 modulator effects in parental HEK293 cells; shares compounds with TRPC6 inh; membrane potential dye fluorescence; membrane potential signal change, % at 10 µM; 2,400 compounds, 51% hits;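 active = membrane potential signal moves up or down beyond 5 SD from buffer-only wells, on both duplicate plates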
HEK293 MPD ctr 2-2 = parental HEK293 nonspecific activity of TRPC6 modulators, second screen; shares compounds with TRPC6 inh; membrane potential dye fluorescence; after compound, maximal acetylcholine stimulation; inhibition, % at 10 µM; 2,400 compounds, 14% hits; AID 488926;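 active = membrane potential signal drops by more than 5 SD from the mean control signal, in both duplicate plates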;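 also: plate controls were acetylcholine ECmax control wells for no effect and buffer only wells for full effect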
TRPC4 ctr mod = selectivity of TRPC6 modulators against mouse TRPC4 | shares compounds with TRPC6 inh | HEK293 TRPC4/mu-opioid, membrane potential fluorescence | percent change from control (negative = decrease, positive = increase), % at 10 µM | 2,400 compounds, 69% hits | AID 488927;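 active = membrane potential signal moved up or down beyond 5 SD of buffer control wells, in both duplicate plates, actives on both sides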;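 also: plate controls were assay buffer wells for no effect and DAMGO maximal-effect wells for full effect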
TRPC4/MOR inh 2 = second selectivity test of TRPC6 modulators against mouse TRPC4 | shares compounds with TRPC6 inh | HEK293 TRPC4/mu-opioid, membrane potential dye fluorescence; stimulated with maximal-effect DAMGO | inhibition, % at 10 µM | 2,400 compounds, 55% hits | AID 488928;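 active = drop in membrane potential signal beyond 5 SD of the control wells in both duplicate plates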;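 also: TRPC4 counter screen for TRPC6 hits run under conditions tuned for TRPC6 not TRPC4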
TRPC6 block conf = mouse TRPC6 inhibitor confirmation | AID 488960 | inhibition, % at 10 µM | HEK293-TRPC6, membrane potential dye, ACh-evoked depolarization | shares compounds with TRPC6 inh | 3,300 compounds, 43% hits;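 active = fluorescence ratio falls more than 5 SD below the full-stimulation control mean, in both duplicate runs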;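 also: integrated fluorescence ratio of peak minus minimum over baseline after agonist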
TRPC6 act conf = mouse TRPC6 activator confirmation. 2,800 compounds, 11% hits. shares compounds with TRPC6 inh. activation, % at 10 µM. HEK293-TRPC6 membrane potential dye fluorescence, FDSS;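 active = ratio signal rise beyond 5 SD above unstimulated control wells' mean, seen in both duplicate runs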;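 also: plate controls were buffer EC0 wells for no effect and acetylcholine ECmax response for full effect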
Starred values were filed as active, the others as inactive; i = inactive; · = no result given. Only some compounds are listed: those with a hit (about 2.9% of all), similar ones and a draw of the others.

SMILES	TRPC4 PAM	TRPC6 activator	TRPC6 inh	TRPC4 act	Kir21 block	TRPC4 inh	HEK293 MPD ctr-2	HEK293 MPD ctr 2-2	TRPC4 ctr mod	TRPC4/MOR inh 2	TRPC6 block conf	TRPC6 act conf	others
CC(=O)Cc1cc2cc([N+](=O)[O-])ccc2oc1=O	i	i	i	i	-0.29	i	·	·	·	·	·	·
O=C(c1ccccc1)N1CCCC(c2ccc(Cl)cc2)=N1	i	i	i	i	-0.03	i	·	·	·	·	·	·
CSCCCN1CCC(n2nccc2NC(=O)CCCc2ccccc2)CC1	i	i	i	i	0.76	i	·	·	·	·	·	·
c1csc(COc2ccccc2CNC2CCCCC2)c1	i	13.1*	-10.5*	i	-4.22*	-10*	513.5%*	120.5%*	109.0%*	90.0%*	111.0%*	163.0%*
Cc1cccc(C)c1NC(=O)[C@@]1(CC(=O)O)CC(/C=C/c2ccccc2)=NO1	i	i	i	i	0.87	i	·	·	·	·	·	·
Cc1ccc(CN(C)C(=O)c2ccccc2Sc2ccccc2C#N)cc1	i	i	-5.07*	i	-1.16	i	104.0%*	i	22.0%*	i	62.5%*	·
CCC(C)NC(=O)c1ccc(C2SCC(=O)N2Cc2ccccc2)cc1 (stereo unspecified)	i	i	-7.58*	i	-0.21	i	·	·	·	·	i	i	TRPC4 sel inh 2=i;TRPC4 spec=i;HEK293 MPD ctr 2-1=i;HEK293 MPD ctr-1=i
CC(C)n1cnc2c(N(C)c3ccccc3)nc(N(CCN(C)C)Cc3ccccc3)nc21	i	i	-5.79*	110*	-6.78*	i	87.0%*	i	40.0%*	96.5%*	48.5%*	i
CCOC(=O)c1c(NC(=O)C2C3C=CC(CC3)C2C(=O)O)sc(C)c1CC (stereo unspecified)	i	12.4*	i	i	-1.74	i	109.5%*	i	21.0%*	i	i	60.5%*
Cc1ccc(/C=c2\sc3n(c2=O)CN(c2ccc(Br)cc2)CN=3)o1	i	i	-5.57*	i	1.04	i	i	i	i	i	i	i
Cc1ccc(Nc2c(-c3ccc(N4CCOCC4)cc3)nc3ncccn23)cc1C	i	i	-6.07*	i	1.9	i	i	i	-26.0%*	80.0%*	i	i
COc1ccccc1/C=C/C(=O)Nc1cccc(S(=O)(=O)NC2=NCCCCC2)c1	i	i	i	i	-0.28	i	·	·	·	·	·	·
Cc1c(Cl)cccc1NC(=O)CNCc1ccccc1F	i	i	-5.26*	i	-0.01	i	i	i	18.0%*	i	i	·
Cc1ccc(C)c(N2CCN(C(=O)c3ccc(N4CCOCC4)c([N+](=O)[O-])c3)CC2)c1	i	i	i	i	-0.83	i	·	·	·	·	·	·
CCn1c(=NC(=O)CSC(C)=O)sc2cc(OC)ccc21	i	16.6*	i	i	0.17	i	i	i	9.0%*	i	·	152.5%*
CC(C)(C)c1ccc(Cn2c(=O)cnc3ccccc32)cc1	i	i	i	i	-0.61	i	·	·	·	·	·	·
CN1CCCC1CCNc1ccc2sc3ccccc3c(=O)c2c1 (stereo unspecified)	i	30.4*	-6.27*	75*	-14.9	i	794.0%*	i	148.5%*	67.0%*	i	317.5%*
O=C(c1ccc(OC2CCN(Cc3cccc(F)c3)CC2)cc1)N1CCCCC1	i	i	i	i	-1.97	i	·	·	·	·	·	·
CCOC(=O)/C(=C/c1ccc(N2CCC(c3ccccc3)=N2)cc1)C(C)=O	i	14*	i	i	-1.38	i	582.5%*	i	51.0%*	i	i	43.0%*
O=C(Nc1ccc(Cl)cc1Cl)c1ccc2c(=O)n3c(nc2c1)CCC3	i	i	-5.1*	59*	-0.29	i	276.5%*	114.5%*	34.0%*	i	i	·
CCCCc1nnc(NC(=O)c2ccc3c(=O)n4c(nc3c2)CCC4)s1	i	i	-7.42*	i	0.16	i	·	·	·	·	i	i	TRPC4 sel inh 2=i;TRPC4 spec=-15.2%*;HEK293 MPD ctr 2-1=i;HEK293 MPD ctr-1=-130.5%*
O=C(NC1CCN(Cc2ccccc2)CC1)c1cc(-c2ccccn2)nc2ccccc12	i	i	i	i	-0.14	i	·	·	·	·	·	·
Cc1nc([N+](=O)[O-])nn1C12CC3CC(CC(Cl)(C3)C1)C2	i	i	i	i	-1.49	i	·	·	·	·	·	·
c1ccc(-c2cc(NCCN3CCCCC3)c3ccccc3n2)cc1	i	i	-8.68*	i	-2.16	i	-181.5%*	65.5%*	-36.0%*	71.5%*	64.0%*	i
COc1ccccc1OCCNC(=O)c1ccc2c(c1)CCC2	i	i	i	i	1.02	i	·	·	·	·	·	·
COc1ccc(Br)cc1/C(C)=N/NC1=NCCN1	i	i	i	i	-1.48	i	·	·	·	·	·	·

Screening data from PubChem.
